# Source: PMC6453127 (Biochimica et biophysica acta. General subjects, 2017)
# Experiments:
# GST-Hsp90α CTD [1] = molecular target: T1, GST-Hsp90α CTD (Homo sapiens, UniProt P07900); experiment: ADH aggregation; assay type: biochemical; conditions: 50 μM; positive control
# Outline: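 Reaction: 6.2 μM equine ADH, with or without 500 nM GST-Hsp90α CTD and compound. Aggregation induced at 55 °C, read as absorbance at 360 nm every minute for 90 min. The 90-min endpoint was used, with the mean of ADH alone set to 100%. Three independent experiments.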
# His6-Hsp90β CTD = His6-Hsp90β CTD (Homo sapiens, UniProt P08238); experiment: BS3 crosslinking dimerization/oligomerization assay, His6-Hsp90β CTD; assay type: biochemical; conditions: 2 μM protein; BS3 crosslinker
# GST-Hsp90α CTD [2] = molecular target: T1, GST-Hsp90α CTD; experiment: ATP-agarose pulldown, Hsp90 CTD; assay type: binding; conditions: 200 μM compound, 6 μM CTD
# GST-Hsp90α NTD = GST-Hsp90α NTD (Homo sapiens, UniProt P07900); experiment: BS3 crosslinking assay, GST-Hsp90α NTD; assay type: biochemical; conditions: 2 μM protein
# Outline: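 2 μM protein buffer-exchanged into 50 mM NaPO₄ and 150 mM NaCl, then preincubated with compound for 1 h at room temperature. BS3 added at 66–200 μM final for 1 h at RT, then quenched with 50 mM Tris-HCl pH 7.5 for 15 min. Boiled in SDS dye, run on 10% SDS-PAGE, western-blotted and probed with anti-GST antibody.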
# GST-Hsp90α CTD [3] = molecular target: T1, GST-Hsp90α CTD; experiment: BS3 crosslinking assay, GST-Hsp90α CTD; assay type: biochemical; conditions: 2 μM protein; NSC145366 10 μM to 100 μM
# full-length Hsp90α = full-length Hsp90α (Homo sapiens, UniProt P07900); experiment: BS3 crosslinking assay, full length Hsp90α; assay type: biochemical; conditions: 2 μM protein; BS3 crosslinker
# Outline: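 Full-length Hsp90α used at 2 μM in 50 mM NaPO₄ and 150 mM NaCl, preincubated with compound for 1 h at room temperature. BS3 crosslinker added at 66–200 μM final for 1 h at RT, then quenched with 50 mM Tris-HCl pH 7.5 for 15 min. Analysed by 10% SDS-PAGE and western blot.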
# Sequence of His6-Hsp90β CTD (P08238 530-724): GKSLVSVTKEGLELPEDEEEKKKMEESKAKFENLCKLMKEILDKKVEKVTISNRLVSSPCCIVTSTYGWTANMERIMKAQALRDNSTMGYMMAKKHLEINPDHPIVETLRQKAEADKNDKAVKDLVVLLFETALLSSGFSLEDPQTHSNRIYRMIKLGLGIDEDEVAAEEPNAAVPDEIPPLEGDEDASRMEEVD
compound,measurement,setting,value
"CO[C@H]1[C@H](OC(=O)c2ccc(C)[nH]2)[C@H](O)[C@@H](Oc2ccc3c(O)c(NC(=O)c4c[nH]c(C(=O)Nc5c(O)c6ccc(O[C@H]7OC(C)(C)[C@@H](OC)[C@H](OC(=O)c8ccc(C)[nH]8)[C@@H]7O)c(C)c6oc5=O)c4C)c(=O)oc3c2C)OC1(C)C [Cm A1, coumermycin A1, reference compound]",increase in ADH aggregation,GST-Hsp90α CTD [1],~ 40%
same,oligomerization state of His6-Hsp90β CTD (crosslinking),His6-Hsp90β CTD,increases the level of monomeric Hsp90 CTD
same,inhibition of CTD binding to ATP-agarose,GST-Hsp90α CTD [2],inhibits CTD binding to ATP
same,oligomerization of GST-Hsp90α NTD (crosslinking),GST-Hsp90α NTD,appears to decrease oligomerization of the NTD
same,oligomerization state of GST-Hsp90α CTD (crosslinking),GST-Hsp90α CTD [3],increases the level of CTD monomers
same,oligomerization state of full-length Hsp90α (crosslinking),full-length Hsp90α,slightly increases the monomer level of full-length Hsp90α
